Consider 14 compounds from PubChem BioAssay.

Calls of active or inactive are those of the source.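 How the source made its calls, unless noted: active means viability loss from added drug above about 55%, and viability with drug at most 40%, in both replicates (limit read from the data, passing the limit was not always enough); inconclusive means both conditions met in only one replicate; inactive means neither replicate meets both conditions.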

A short description of assay [1]: reducers of endogenous Her2 protein level, primary screen, SKBR3 breast tumor cells, AlphaScreen, ATP viability (AID 461;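 active means Her2 level under about 52% in both replicate screens, with viability over 70% of control, limit read from the data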;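 on Her2 level: lower value means less Her2 protein in the cells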;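 on viability: percent of carrier control wells set as 100% viability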). The following applies: 18-24 h, measured here: SKBR3 viability, ATP luminescence, at 10 µM. On the technique in general: In Alpha technology, singlet oxygen from a donor bead excites a nearby acceptor bead.
Assay [2] has as its target Receptor tyrosine-protein kinase erbB-2 (Homo sapiens) (UniProt P04626). The description is as above. Conditions: 18-24 h, at 10 µM, stronger effect = lower value.
Assay [3] is described as follows: SK-BR-3 cell growth inhibitors, pilot screen, 24 h, human (AID 572;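 active means viability at or below 10% of carrier control in both of two separate runs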;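 further: compound exposure lasted between 18 and 24 h rather than exactly 24 h; 100% = carrier-treated control wells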). Conditions: SK-BR-3 viability, CellTiter-Glo luminescence, at 10 µM, stronger effect = lower value.
A short description of assay [4]: HUVEC growth inhibition – cell-based, human, primary screen (AID 575;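 active means viability at or below 30% in both replicate assays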;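 further: 100% = median of untreated cell wells with 0.1% DMSO on each plate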). The following applies: HUVEC proliferation, CellTiter-Glo luminescence, 72 h; at 10 µM; stronger effect = lower value. In outline: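 Assay system: Primary human umbilical vein endothelial cells | Quantity: 1250 cells per well | Medium: Supplemented EBM, 2% fetal bovine serum | Detection: CellTiter-Glo luminescence measuring cellular ATP | Read-out: % viability vs DMSO wells | Plate: Collagen-coated 384-well format | Times: 72 h exposure, 37 °C, 5% CO2, 30 min RT equilibration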
In general terms: Cellular ATP, detected with luciferase, serves as a proxy for viable cell number.

Assay [5] in a line: growth inhibitors of H69AR lung tumor, primary screen, human, duplicate replicates (AID 580;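 active means viability at or under a set limit in both replicates, limit being median viability minus 3 SD, cut at about 48% in these data, passing the limit was not always enough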;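 further: 100% = mean luminescence of untreated wells and 0% = no signal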). The following applies: H69AR lung tumor cells viability, ATP luminescence, 72 h; at 10 µM; stronger effect = lower value.
Assay [6] can be described thus: reversal of MRP1-mediated doxorubicin resistance, pilot screen, H69AR cells, doxorubicin co-treatment (AID 601). Conditions: CellTiter-Glo, 72 h, at 10 µM; for differential viability (reversal): stronger effect = higher value.
Assay [7] is described as follows: 384-well plate pilot, post-Golgi transport modulator project, inhibition of yeast transport mutant growth (AID 636; in the data active means inhibition above about 31%). The following applies: absorbance 615 nm, about 18 h, stronger effect = higher value.
Assay [8] in a line: growth suppression of yeast trafficking mutant, preliminary HTS, modulators of trafficking downstream of Golgi apparatus project, 1536-format plate, OD 615 nm (AID 637; in the data active means inhibition above about 30%). The following applies: yeast transport mutant growth, absorbance 615 nm, 18 h; stronger effect = higher value.
Setting [9] is: H69AR cells + 2 uM doxorubicin, measured here: viability with 2 uM doxorubicin, stronger effect = lower value.
The mark [10] stands for this setting: H69AR cells, compound alone cytotoxicity.

Receptor tyrosine-protein kinase erbB-2 (Homo sapiens), sequence (P04626 whole entry, looked up): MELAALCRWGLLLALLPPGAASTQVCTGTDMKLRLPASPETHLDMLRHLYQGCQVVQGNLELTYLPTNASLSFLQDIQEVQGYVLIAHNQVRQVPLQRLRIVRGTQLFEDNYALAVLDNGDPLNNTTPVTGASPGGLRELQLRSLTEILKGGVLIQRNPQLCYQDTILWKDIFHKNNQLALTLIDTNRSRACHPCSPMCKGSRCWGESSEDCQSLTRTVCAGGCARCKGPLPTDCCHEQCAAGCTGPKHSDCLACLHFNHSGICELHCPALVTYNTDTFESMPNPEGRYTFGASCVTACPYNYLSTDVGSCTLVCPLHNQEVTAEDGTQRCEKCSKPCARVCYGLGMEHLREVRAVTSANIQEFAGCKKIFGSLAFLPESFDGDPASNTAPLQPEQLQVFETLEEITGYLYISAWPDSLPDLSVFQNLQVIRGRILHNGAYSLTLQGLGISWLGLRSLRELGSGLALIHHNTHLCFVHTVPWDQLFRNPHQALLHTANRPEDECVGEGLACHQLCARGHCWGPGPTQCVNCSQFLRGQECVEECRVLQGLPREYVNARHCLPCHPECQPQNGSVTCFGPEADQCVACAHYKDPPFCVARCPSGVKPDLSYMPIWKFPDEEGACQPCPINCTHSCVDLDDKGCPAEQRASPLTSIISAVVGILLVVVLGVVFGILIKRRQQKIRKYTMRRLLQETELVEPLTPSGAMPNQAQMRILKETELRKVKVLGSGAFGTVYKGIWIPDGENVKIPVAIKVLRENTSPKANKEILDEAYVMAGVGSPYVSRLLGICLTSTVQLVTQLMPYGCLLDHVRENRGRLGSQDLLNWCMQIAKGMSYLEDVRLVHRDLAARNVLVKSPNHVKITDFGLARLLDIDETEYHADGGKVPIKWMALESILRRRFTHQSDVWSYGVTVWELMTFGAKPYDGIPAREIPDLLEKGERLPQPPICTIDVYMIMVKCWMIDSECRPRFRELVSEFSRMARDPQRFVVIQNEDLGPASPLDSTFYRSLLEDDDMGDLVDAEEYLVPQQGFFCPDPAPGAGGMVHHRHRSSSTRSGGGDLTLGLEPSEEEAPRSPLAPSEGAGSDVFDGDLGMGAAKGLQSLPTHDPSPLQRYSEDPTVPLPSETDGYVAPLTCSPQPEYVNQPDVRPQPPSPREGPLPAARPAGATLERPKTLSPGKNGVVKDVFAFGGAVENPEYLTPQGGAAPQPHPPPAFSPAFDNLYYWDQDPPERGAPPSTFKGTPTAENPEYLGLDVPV

For orientation: viability means a read-out of living cells in per cent, often relative to untreated cells. What is called inhibition is the drop in the measured response relative to a control, in per cent. In the case of `Cc1ccc(CCNC(=O)CC2Oc3ccc(C)cc3NC2=O)cc1` (stereo not given), the viability was 90% in assay [1]; 90% (inactive) in assay [3]; 74.5% (inactive) in assay [4]; 96% (inactive) in assay [5]; 92.6% in assay [6] (setting [9]); 96% in assay [6] (setting [10]). Moreover, the Her2 level in assay [2] was 93.5% (inactive). In assay [6] (H69AR cells + 2 uM doxorubicin), the differential viability (reversal) was 3.38% (inactive). The results for the inhibition in assay [7] and in assay [8] were 5.47% (inactive) and -2.46% (inactive), respectively.
With `CCCN1C(=O)SC(CC(=O)Nc2ccc(Br)cc2)C1=O` (stereo not given), the viability in assay [1] is 105%; in assay [3] it was 105% (inactive); in assay [4] it was 77.7% (inactive); in assay [5], 95.8% (inactive); in assay [6] (setting [9]), 91.2%; in assay [6] (setting [10]), 95.8%. For the same compound, in assay [2], the Her2 level is 112% (inactive). Besides, the differential viability (reversal) in assay [6] (H69AR cells + 2 uM doxorubicin) was 4.58% (inactive). For the same compound, the inhibition in assay [7] was -2.24% (inactive); in assay [8], -8.41% (inactive).
Turning to `O=C(c1ccccc1F)N1CCN(Cc2cccc(Cl)c2)CC1`, the viability in assay [1] was 101%; in assay [3], 101% (inactive); in assay [4], 107% (inactive); in assay [5], 100% (inactive); in assay [6] (setting [9]), 83.6%; in assay [6] (setting [10]), 100%. In assay [2], the Her2 level is 104% (inactive). Also, the differential viability (reversal) in assay [6] (H69AR cells + 2 uM doxorubicin) is 16.8% (inactive). Besides, the inhibition was -5.32% (inactive) in assay [7] and -2.86% (inactive) in assay [8].
As to `CCCOc1cccc(C2/C(=C(/O)c3ccccc3)C(=O)C(=O)N2CCN(C)C)c1` (stereo not given), the viability is 108% in assay [1]; 108% (inactive) in assay [3]; 99.5% (inactive) in assay [4]; 91.6% (inactive) in assay [5]; 89.1% in assay [6] (setting [9]); 91.6% in assay [6] (setting [10]). Moreover, the Her2 level in assay [2] is 93% (inactive). Also, the differential viability (reversal) in assay [6] (H69AR cells + 2 uM doxorubicin) is 2.56% (inactive). The values for the inhibition in assay [7] and in assay [8] were -6.62% (inactive) and 1.75% (inactive), respectively.
Take `CCOC(=O)CN1CC23C=CC(O2)C(C(=O)Nc2ccc(OC)cc2OC)C3C1=O` (stereo not given): the viability in assay [1] is 99%; in assay [3], 99% (inactive); in assay [4], 93.7% (inactive); in assay [5], 98.9% (inactive); in assay [6] (setting [9]), 93.9%; in assay [6] (setting [10]), 98.9%. Moreover, the Her2 level in assay [2] is 99% (inactive). Moreover, the differential viability (reversal) in assay [6] (H69AR cells + 2 uM doxorubicin) was 5.06% (inactive). Besides, the values for the inhibition in assay [7] and in assay [8] were -0.77% (inactive) and 1.83% (inactive), respectively.
Turning to `Cc1ccc(Nc2nc(N)nc(CN3CCCCCC3)n2)cc1`, the viability is 79.5% in assay [1]; 79.5% (inactive) in assay [3]; 65.7% (inactive) in assay [4]; 78.4% (inactive) in assay [5]; 88.8% in assay [6] (setting [9]); 78.4% in assay [6] (setting [10]). Also, the Her2 level in assay [2] was 73.5% (inactive). Besides, the differential viability (reversal) in assay [6] (H69AR cells + 2 uM doxorubicin) was -10.4% (inactive). The inhibition was -1.69% (inactive) in assay [7] and 2.83% (inactive) in assay [8].
As for `COC(=O)C1=C(C)NC(=O)C1(Nc1ccc(Cl)cn1)C(F)(F)F` (stereo not given), the viability is 90.5% in assay [1]; 90.5% (inactive) in assay [3]; 103% (inactive) in assay [4]; 96.5% (inactive) in assay [5]; 97.7% in assay [6] (setting [9]); 96.5% in assay [6] (setting [10]). The Her2 level in assay [2] was 83.5% (inactive). In addition, the differential viability (reversal) in assay [6] (H69AR cells + 2 uM doxorubicin) was -1.2% (inactive). Moreover, the inhibition in assay [7] was -3.59% (inactive); in assay [8], -5.17% (inactive).
On to `CCN(CC)CCOc1cccc(C(C)C)c1`, for which the viability in assay [1] is 90.5%; in assay [3] it was 90.5% (inactive); in assay [4] it was 92.6% (inactive); in assay [5] it was 109% (inactive); in assay [6] (setting [9]), 91.8%; in assay [6] (setting [10]), 109%. The Her2 level in assay [2] is 95.5% (inactive). Moreover, the differential viability (reversal) in assay [6] (H69AR cells + 2 uM doxorubicin) is 17.4% (inactive). Moreover, the inhibition in assay [7] was 3.25% (inactive); in assay [8], -1.64% (inactive).
As to `Cc1ccc(NC(=O)Nc2ccc3c(c2)N(C)C(=O)CS3)nc1`, the viability is 108% in assay [1]; 108% (inactive) in assay [3]; 45.5% (inactive) in assay [4]; 88.3% (inactive) in assay [5]; 96.4% in assay [6] (setting [9]); 88.3% in assay [6] (setting [10]). The Her2 level in assay [2] was 68.5% (inactive). Moreover, the differential viability (reversal) in assay [6] (H69AR cells + 2 uM doxorubicin) was -8.16% (inactive). The inhibition is -3.73% (inactive) in assay [7] and -0.33% (inactive) in assay [8].
Take `CCOc1ccc(NC(=O)c2ccccc2O)cc1`: the viability in assay [1] was 87.5%; in assay [3], 87.5% (inactive); in assay [4] it was 90.4% (inactive); in assay [5] it was 101% (inactive); in assay [6] (setting [9]) it was 90.5%; in assay [6] (setting [10]), 101%. In addition, in assay [2], the Her2 level is 87.5% (inactive). For the same compound, the differential viability (reversal) in assay [6] (H69AR cells + 2 uM doxorubicin) is 10.1% (inactive). Also, the inhibition is -1.22% (inactive) in assay [7] and -2.7% (inactive) in assay [8].
With `COc1ccc(OC)c(S(=O)(=O)N2CCC(C(=O)NCC3CCCO3)CC2)c1` (stereo not given), the viability is 101% in assay [1]; 101% (inactive) in assay [3]; 106% (inactive) in assay [4]; 98.9% (inactive) in assay [5]; 90.2% in assay [6] (setting [9]); 98.9% in assay [6] (setting [10]). In addition, the Her2 level in assay [2] is 84.5% (inactive). Also, the differential viability (reversal) in assay [6] (H69AR cells + 2 uM doxorubicin) is 8.66% (inactive). In addition, the inhibition in assay [7] is -6.27% (inactive); in assay [8] it was -3.49% (inactive).
Regarding `O=C(CN1C(=O)c2cccc3cccc1c23)NCC1CCCO1` (stereo not given), the viability in assay [1] is 104%; in assay [3], 104% (inactive); in assay [4], 98.8% (inactive); in assay [5] it was 96.5% (inactive); in assay [6] (setting [9]) it was 94.7%; in assay [6] (setting [10]), 96.5%. Also, the Her2 level in assay [2] was 116% (inactive). The differential viability (reversal) in assay [6] (H69AR cells + 2 uM doxorubicin) is 1.85% (inactive). For the same compound, the inhibition in assay [7] is 1.05% (inactive); in assay [8], 1.97% (inactive).
As for `CCCn1c(N)c(C(=O)CSc2nnc(Cc3ccccc3)o2)c(=O)n(C)c1=O`, the viability in assay [1] was 104%; in assay [3], 104% (inactive); in assay [4] it was 75.2% (inactive); in assay [5], 84.6% (inactive); in assay [6] (setting [9]), 98.2%; in assay [6] (setting [10]), 84.6%. Moreover, the Her2 level in assay [2] is 90.5% (inactive). The differential viability (reversal) in assay [6] (H69AR cells + 2 uM doxorubicin) is -13.6% (inactive). Further, the inhibition in assay [7] is 0.65% (inactive); in assay [8] it was 3.93% (inactive).
Regarding `Cc1ccc2[nH]cc(C(=O)CN3CCC4(CC3)OCCO4)c2c1`, the viability was 106% in assay [1]; 106% (inactive) in assay [3]; 104% (inactive) in assay [4]; 92.2% (inactive) in assay [5]; 90.5% in assay [6] (setting [9]); 92.2% in assay [6] (setting [10]). Besides, the Her2 level in assay [2] is 90% (inactive). Also, the differential viability (reversal) in assay [6] (H69AR cells + 2 uM doxorubicin) was 1.75% (inactive). For the same compound, the inhibition in assay [7] is -4.13% (inactive); in assay [8] it was -1.48% (inactive).
